From ChEMBL document CHEMBL1134556, “(-)3-[4-[2-(Phenoxazin-10-yl)ethoxy]phenyl]-2-ethoxypropanoic acid [(-)DRF 2725]: a dual PPAR agonist with potent antihyperglycemic and lipid modulating activity” (J Med Chem, 2001) come the findings set out here.

Holding throughout (format): ADME, organism-based
A short description of series [1]: Pharmacokinetic parameter in Male Wistar rats at 10 mg/kg oral administration. Also on record: dose 10 mg/kg, route oral. The settings on record: rat, in vivo. In outline:
(§1)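 Male Wistar rats; oral arm fasted 14 h, dosed as suspension in 0.25% CMC; IV arm given via tail vein in DMSO 6.6%/Cremophor ELP 6.6%/ethanol 3.3%/saline 83.3%. Retro-orbital blood drawn at 0.05, 0.5, 1, 2, 4, 6, 8, 10 and 21 h. Parameters include AUC0-∞, Cmax, Tmax, Kel, T1/2, Vd, Cl, f. Mean ± SD, n = 4.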

For series [2], the system named is Rattus norvegicus. In words: (§2) Pharmacokinetic parameter in Male Wistar rats at 3 mg/kg intravenous administration. On the set-up: dose 3 mg/kg, route intravenous. The settings on record: in vivo. In outline: as §1
Series [3] is described as follows: as §2. Also on record: dose 3 mg/kg, route intravenous. The settings on record: rat, in vivo. The method, boiled down: as §1

Regarding `CCO[C@@H](Cc1ccc(OCCN2c3ccccc3Oc3ccccc32)cc1)C(=O)O` [RAGAGLITAZAR], in series [1], the AUC stood at 71400 ng·h/mL, the Cmax was 17200 ng/mL, the time of peak concentration (Tmax) was 1.5 h and the bioavailability is 77%. Further, in series [1], the half-life was 2.81 h and the k el was 6.94e-05 s⁻¹. Also, the Vd in series [2] was determined as 36.92 mL. In series [3], the AUC was found to be 27800 ng·h/mL, the highest level (Cmax) was 18300 ng/mL, the clearance is 0.355 mL/min and the half-life was 4.69 h. In addition, in series [3], the k el is 4.17e-05 s⁻¹.

A word on the AUC: it is concentration integrated over time. A higher AUC goes with more exposure. For orientation: Cmax means the highest concentration seen after dosing. The term Tmax denotes the time from dosing to the highest level. One may read the bioavailability as the share of a dose that reaches the circulation, judged against a reference dose that is usually intravenous. Usually half-life stands for the time in which the quantity being followed falls by half. A lower half-life goes with fast loss. One may read the Vd as the apparent volume that relates the amount in the body to the concentration in plasma or blood. A low value points to little distribution into tissue. As usually defined, the clearance is a measure of how efficiently the substance is removed, as volume per time. A lower clearance goes with inefficient removal.
